In the library only some 5.9% were active in any assay of this set; here they are far more common.
hDAT+cocaine: changed hDAT dopamine uptake under cocaine IC80, either direction, primary screen, cocaine antagonist project, cell-based, LLC-PK1 hDAT, [14C]-dopamine uptake, MLSMR | LLC-PK1 hDAT cells, [14C]-dopamine uptake with cocaine IC80; actives deviate in either direction | B-score at 10 µM | 1.3% of 110,000 active | AID 449768, 2010;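 active = Z score or B-score, a plate-position-corrected score, falls beyond the plate's 99.7% confidence bounds, in either direction; inactive = both scores lie inside the 99.7% bounds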;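 also: scored against the spread of the other compound wells on the same plate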
Measles CPE: compounds protecting cells from measles virus cytopathic effect, primary screen, measles RdRp inhibitor project, single point, MLSMR library, absorbance | Measles virus-infected cells, CPE protection | protection (pct of control), % at 4 µM | AID 841, 2007 | 1.5% of 140,000 active; in the data active = protection mostly above about 24%, no sharp cut-off; inactive = mostly below about 26%
Rev-RRE block: HIV-1 Rev-RRE binding inhibitors, primary screen, biochemical, FRET, protein-RNA interaction; Rev peptide-RRE RNA binding; inhibition, % at 8 µM; 0.79% of 97,000 active;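 active = inhibition above the screen-wide mean plus 3 SD, cut at about 35% in these data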;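 also: 0% = median DMSO wells and 100% = median Neomycin B control wells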
Target sequence (P05866 whole entry, looked up): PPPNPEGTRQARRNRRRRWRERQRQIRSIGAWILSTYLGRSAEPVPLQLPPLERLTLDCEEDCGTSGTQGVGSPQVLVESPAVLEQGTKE
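Test system – labelled RRE RNA duplex and labelled Rev peptide · Signal – fluorescein-to-Cy5 FRET, 480 nm excitation · Evaluation – % inhibition of FRET ratio versus controls · Benchmarks – DMSO low control, neomycin B high control · Incubation – 5 min RNA-compound premix plus 15 min binding step, 25 °C · Medium – HEPES pH 7.5 salt buffer with EDTA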
Phagocyt inh: inhibitors of macrophage phagocytosis, primary screen, imaging, J774A.1 cells, IgG beads. J774A.1 macrophage IgG-bead phagocytosis. inhibition, % at 5 µM. 0.07% of 110,000 active;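 active = inhibition above the mean of the plate negative controls plus 5 SD, cut at about 13% in these data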;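 also: phagocytic index as fraction of beads internalized from green versus red external bead signal; plate controls were DMSO negative control for no effect and cytochalasin-D positive control for full effect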
PTK2B oligo ant: antagonists of Pyk2 self-association, primary screen, Q293 cells, FERM NanoBiT luminescence, HTS | z-score (the deposit names both 25 µM and 10 µM) | Protein-tyrosine kinase 2-beta (Homo sapiens), Q14289 | stronger effect = lower value | 0.83% of 99,000 active;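 active = Z-score of -3 or lower, scaled per plate to the spread of control and sample wells; inactive = z-score above -3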;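 also: negative z-score means lost luminescence so less FERM oligomerization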
Cav3 T inh: Cav3.2 calcium influx blockers – cell-based, Fluo-4 calcium fluorescence, FDSS, MLSMR library, primary screen. Voltage-dependent T-type calcium channel subunit alpha-1H (Homo sapiens), O95180. Cav3.2-expressing cells; stronger effect = lower value. B-score at 10 µM. 4% of 100,000 active. AID 449739, 2010;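 active = single-dose well whose peak fluorescence ratio is a statistical outlier from its plate by either plate-standardised score or position-corrected B-score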
* = called active by the depositor; . = no result shown; [ ] = another dose, or the depositor's remark.

SMILES	hDAT+cocaine	Measles CPE	Rev-RRE block	Phagocyt inh	PTK2B oligo ant	Cav3 T inh
Cc1ccc(C2C=C(c3ccccc3)Nc3ncnn32)cc1 (stereo not given)	0.59	.	.	.	.	-0.46
Cc1ccc(NC(=O)NCCCc2ccccc2)cc1	-0.75	4	5	0	-0.77	-1
COc1cc(/C=C/C(=O)CC(=O)/C=C/c2ccc(O)c(OC)c2)ccc1O	-0.24	18	.	.	.	-4.2*
O=C(Nc1ccc(OC(F)(F)C(F)F)c(NC(=O)c2cccc(F)c2)c1)c1cccc(F)c1	.	5	.	-10	.	.
CCOc1ccc(S(=O)(=O)Nc2cc(C)ccn2)c2ccccc12	-0.012	47*	5	-1	0.2	0.32
CNc1nc(Nc2ccc(Br)cc2)nc(N)c1[N+](=O)[O-]	.	27	.	-6	.	.
C/C(CCc1ccc2c(c1)OCO2)=N\N=C(/N)SC1CC(=O)N(c2ccc(Cl)cc2)C1=O (stereo not given)	0.49	22	4	0	0.83	-4.1*
CC(C)(CO)C(O)C(=O)NCCC#N (stereo not given)	1.1	.	.	.	.	0.99
O=C(Nc1ccccc1)C1=C[C@@H](c2ccc(C(F)(F)F)cc2)C[C@@H](OCCCCO)O1	0.13	.	.	.	.	-1.3
Cc1ccc(Cl)cc1NC(=O)c1ccc(Cn2cc(Cl)cn2)cc1	.	4	.	-11	.	.
CCCCN(CCCC)C(=S)NC(=O)c1ccccc1Cl	.	1	.	-2	.	.
Cc1ccc2nc(N3CCN(Cc4ccc(F)cc4)C3=O)c(C)cc2c1	2.2*	30	9	0	-1.6	-2.8
Cc1ccc(C)c2c1[nH]c1ccc([N+](=O)[O-])cc12	-0.35	4	6	-1	-0.67	-0.48
Cc1ccc(CNC(=O)CCc2nc(-c3cccs3)no2)cc1	0.26	7	4	0	.	-5.1*
C=C(C)COc1ccc(-c2nc(N)ncc2Oc2ccc(OC)cc2)c(O)c1	.	18	14	-1	-4.7*	.
CCOc1ncccc1C(=O)NCC1COc2ccccc2O1 (stereo not given)	-0.59	17	5	2	-0.94	-0.96
Cc1ccc2nc(C3CCN(S(=O)(=O)c4ccc5ccccc5c4)CC3)[nH]c2c1	1.5	24	18	2	-0.87	-2.1
CN1CCN(C(=O)Nc2cccc3ccccc23)CC1	-0.11	5	3	1	-0.43	0.65
CC(c1ccco1)N(C(=O)c1cccs1)c1ccccn1 (stereo not given)	-1.2	3	1	-2	1.6	0.32
Cc1cc(C)n2cc(CSc3nnc(-c4ccccc4)o3)nc2n1	0.52	2	5	-2	-0.06	-0.3
CCCCNS(=O)(=O)c1ccc2nc(SCC(=O)Nc3sccc3C#N)[nH]c2c1	-1.3	7	23	1	-3.7*	-3.5*
COc1ccc2c(c1)c(=O)c(C(=O)O)c(-c1ccc3c(c1)OCO3)n2C	.	3	.	-3	.	.
O=S(=O)(Nc1nccs1)c1ccc(Cl)cc1	-0.77	7	9	2	0.3	-3.4*
CN1c2ccccc2C(O)=C(C(=S)Nc2ccc(Cl)cc2)S1(=O)=O	0.54	3	5	-1	-3.2*	-7.4*
CN1C(=O)c2cccc(NCCCN3C(=O)c4ccccc4C3=O)c2C1=O	-0.29	27	58*	-2	1.2	-2
SMILES	hDAT+cocaine	Measles CPE	Rev-RRE block	Phagocyt inh	PTK2B oligo ant	Cav3 T inh
CN(CC(=O)N1CCCC1)S(=O)(=O)c1cc(Cl)ccc1Cl	-0.15	21	8	25*[artifact]	-0.16	1.8
CCNc1cc2oc(=O)c(CN3CCOCC3)c(C)c2cc1C	0.0097	43*	79*	-1	0.93	-0.6
COc1ccc(C(=O)OC(C)C(=O)Nc2cc(C(F)(F)F)ccc2Cl)c(OC)c1OC (stereo not given)	.	24	.	-8	.	.
O=C(NCc1ccc(Cl)cc1)C(=O)NCC1OCCN1S(=O)(=O)c1cccs1 (stereo not given)	0.2	15	.	.	.	-6*
CC1(C)c2[nH]c3ccccc3c2C[C@@H]2C(=O)N(Cc3ccco3)C(=O)N21	1.3	.	.	.	.	-0.024
Cc1cc(=O)oc2ccc(OCC(=O)N(Cc3ccc(F)cc3)Cc3ccco3)cc12	1.2	11	7	2	1	-5.1*
COCC(C)NC(=O)Cc1ccc(F)cc1 (stereo not given)	.	9	.	-8	.	.
O=C(/C=C/c1ccc(Cl)cc1)N1CCN(c2ccc(Cl)cc2[N+](=O)[O-])CC1	0.56	3	8	.	0.09	-7.5*
O=C(O)Cn1c(SCCOc2ccccc2F)nc2ccccc21	0.095	4	2	-3	1.6	-5.3*
Nc1[nH]c(=S)[nH]c(=O)c1-c1ccccc1	-0.98	0	139*[fluorescence artefact?]	-1	0.32	-0.17
Cc1ccccc1Cn1c(=O)n(CC2CCC(C(=O)NCCc3ccccc3)CC2)c(=O)c2ccccc21 (stereo not given)	.	1	.	-1	.	.
O=C(CCn1c(=O)oc2ccccc21)Nc1nc2ccccc2s1	-0.27	40*	2	0	.	-4.6
CCOC(=O)N/N=C(\C)c1ccc(C)c([N+](=O)[O-])c1	.	7	.	-13	.	.
Cc1ccc(C(C(=O)NCc2ccco2)N(CCc2ccccc2)C(=O)Cn2nnc3ccccc32)o1 (stereo not given)	.	18	.	.	-0.59	-5.6*
O=C(N(Cc1ccccc1)c1ccccn1)C12CC3CC(CC(C3)C1)C2	0.95	6	17	.	-0.51	-3.6*
COc1ccccc1NC(=O)N1CCc2[nH]c3ccc(Cl)cc3c2C1	1.5	2	6	1	-0.56	-5.1*
Cc1ccc(Nc2nc(N)nc(CN3CCN(c4ccccc4F)CC3)n2)cc1	0.98	9	14	0	-0.87	-5.3*
O=C(O)CCCNC(=O)c1cccc(C(=O)NCCCC(=O)O)n1	.	11	.	-4	0.47	.
CCc1cc2c(CN3CCN(C)CC3)cc(=O)oc2cc1O	-9.5*	15	6	-2	0.08	0.44
COc1cccc(C2CC(c3c(-c4ccccc4)c4cc(Cl)ccc4[nH]c3=O)=NN2S(C)(=O)=O)c1OC (stereo not given)	1.6	68*	10	1	-1	0.36
O=S(=O)(Nc1nc2ccccc2s1)c1ccc(Br)s1	-3.9*	9	5	0	-1.1	-3.3
CCN(CC)S(=O)(=O)c1ccc(Cl)c(C(=O)NC)c1	-1.1	45*	9	0	0.06	-0.017
